For assay [1], the target named is T1, recombinant μ4 C-terminal domain (Homo sapiens, UniProt O00189, C235S/C431S).
T1 sequence (O00189 160-453 C235S/C431S): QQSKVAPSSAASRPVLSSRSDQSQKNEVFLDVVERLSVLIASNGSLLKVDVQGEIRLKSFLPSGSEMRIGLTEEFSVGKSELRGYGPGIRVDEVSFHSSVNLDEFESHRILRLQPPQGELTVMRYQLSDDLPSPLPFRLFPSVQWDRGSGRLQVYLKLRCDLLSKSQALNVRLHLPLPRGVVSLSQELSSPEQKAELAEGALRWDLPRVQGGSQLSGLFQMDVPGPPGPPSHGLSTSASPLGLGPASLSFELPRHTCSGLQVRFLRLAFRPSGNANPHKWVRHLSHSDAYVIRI
Kind of assay: Isothermal titration calorimetry. As to conditions: purified components, synthetic peptide. The class given is binding. On the technique in general: Isothermal titration calorimetry measures the heat released or taken up as one component is titrated into another.

Another assay deals with μ4 subunit of AP-4. In words: Yeast two-hybrid. It counts as binding, human. As to conditions: His-deficient plates, 30°C.
Another assay concerns mutant μ4. In words: Yeast two-hybrid. It counts as binding, human. Summed up:
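Yeast co-transformed with Gal4ad fused to wild-type or point-mutant human μ4 (mutations introduced by site-directed mutagenesis) and Gal4bd fused to the APP tail (human APP695 template). Cells spotted on His-deficient and His-containing plates and incubated at 30°C; growth on −His scored as interaction. Controls: Gal4bd-mouse p53 with Gal4ad-SV40 large T antigen.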

The test system of assay [2] is ε, β4 and σ4 subunits of AP-4. In words: Y2H of APP tail with other AP-4 subunits. The class given is binding.
Assay [3] concerns HeLa cells expressing CTFβ-GFP. Kind of assay: Processing of CTFβ-GFP. It counts as cell-based. As to conditions: immunoblot, antibody to GFP; for CTFα and C31 from CTFβ-GFP: DAPT-treated cells. Summed up:
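CTFβ-GFP (wild-type, D664A or F689A/F690A/E691A) expressed in HeLa cells, or in mock- or μ4-siRNA-depleted cells. Same handling: lipofection, 8–16 h, then 16 h ± 250 nM DAPT, 100 μM E-64 and/or 200 μM Z-VAD-FMK, anti-GFP immunoblot; mean ± SD, n=3. Aβ: 4 h [35S]Met-Cys labelling at 37°C, medium immunoprecipitated with 6E10, Tricine 10–20% gels, fluorography; mean ± SD, n=4.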
For orientation: Immunoblotting shows a protein as a band on a membrane.

The subject of the next assay is HeLa cells. Kind of assay: Pulse-chase / immunoblot analysis of APP processing and CTF levels. The class given is cell-based. As to conditions: 250 nM DAPT; decrease elicited by FFE mutation or μ4 depletion.
Assay [4] relates to HeLa cells expressing APP-CFP. Kind of assay: Immunoblot of APP-CFP fragments. It counts as cell-based. As to conditions: for C31 fragment levels/formation: DAPT-treated cells. In outline:
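HeLa cells transfected (Lipofectamine 2000, 1 h, 37°C, no FBS) with C-terminally CFP-tagged APP (wild-type, D664A or F689A/F690A/E691A), or μ4-siRNA-depleted twice and then APP-CFP-transfected. Analysed 8–16 h post-transfection after 16 h ± 250 nM DAPT, 100 μM E-64 and/or 200 μM Z-VAD-FMK. Pellet/supernatant fractionation in some runs. SDS-PAGE, anti-GFP immunoblot. Fragment levels given as mean ± SD of three experiments.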

Assay [5] has as its system APP distribution in HeLa cells. Kind of assay: Immunofluorescence microscopy, intracellular distribution of APP. It counts as cell-based.
The next assay deals with μ1, μ2 and μ3 subunits. In words: Y2H of APP signal with other AP μ subunits. It counts as binding.
Assay [6] has as its target T2, recombinant μ4 C-terminal domain (160–453; C235S, C431S) (human, UniProt O00189 160-453, C235S | C431S).
T2 sequence (looked up): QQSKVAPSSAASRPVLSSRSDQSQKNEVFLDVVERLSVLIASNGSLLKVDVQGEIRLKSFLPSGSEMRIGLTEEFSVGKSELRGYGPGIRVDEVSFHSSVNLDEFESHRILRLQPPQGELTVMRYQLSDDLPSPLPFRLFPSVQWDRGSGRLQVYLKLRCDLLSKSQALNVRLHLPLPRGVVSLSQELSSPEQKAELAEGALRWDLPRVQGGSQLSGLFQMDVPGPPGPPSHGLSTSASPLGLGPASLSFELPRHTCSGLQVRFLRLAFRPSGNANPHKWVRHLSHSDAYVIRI
Kind of assay: ITC.

Peptide text beside a SMILES is read from it. * marks the point of attachment. Cbz = O=C(OCc1ccccc1)*; CH2F = FC*

For orientation: stoichiometry N means a count of units in the complex or per binding partner.

Take ENPTAKAAEQ: in assay [1], the “binding site number / binding by ITC” value is reported as “but not a substituted ENPTAKAAEQ variant, bound”.

For YRFLE, the “Y2H interaction with μ4” value in the assay on μ4 subunit of AP-4 is recorded as “indeed bind to μ4”.

Take YKYLE: the “Y2H interaction with μ4” value with μ4 subunit of AP-4 is reported as “indeed bind to μ4”.

With “APP tail: cytosolic tail of APP fused to Gal4bd”, the “Y2H binding to μ4 S257A/H256A/F255A” value with mutant μ4 (Ser-257 to Ala together with His-256 and Phe-255 to Ala) is given as “completely abolished binding”. Moreover, the “Y2H binding to μ4 F255A/R283D” value in the assay on mutant μ4 (double mutation of Phe-255 and Arg-283) was “completely abrogated”. For the same molecule, the “Y2H binding to μ4 S257A” value in the assay with mutant μ4 (mutation of Ser-257 to Ala) is recorded as “no detectable effect”. For the same molecule, in the assay with mutant μ4 (single mutation of His-256, Glu-265, Arg-283 to Ala), the “Y2H binding to μ4 H256A, E265A or R283A” value is on record as “little or no effect on the interaction”. For the same molecule, the “Y2H binding to μ4 F255A or R283D” value in the assay with mutant μ4 (single mutation of Phe-255 to Ala, or Arg-283 to Asp) is listed as “drastically reduced”. For the same molecule, the “Y2H binding to μ4 H256A/E265A/R283A” value with mutant μ4 (triple mutation) is “greatly decreased the interaction”. In addition, in the assay with μ4 subunit of AP-4, the “Y2H interaction with μ4” value was “interacted exclusively with the μ4 subunit of AP-4”. In assay [2], the “Y2H interaction with ε, β4 and σ4” value is on record as “did not bind to the APP tail”.

As for `C[C@H](NC(=O)Cc1cc(F)cc(F)c1)C(=O)N[C@H](C(=O)OC(C)(C)C)c1ccccc1` [DAPT], in assay [3], the “AICDγ formation/levels from CTFβ-GFP” value is given as “prevented AICDγ formation”; the “CTFα and C31 from CTFβ-GFP” value was “resulted in the appearance of CTFα and C31”. Besides, in the assay on HeLa cells, the “effect of DAPT on the decrease in steady-state CTFα levels” value is “abrogated the decrease in steady-state CTFα levels”. Moreover, in assay [4] (immunoblot, antibody to GFP), the C31 fragment levels/formation entry is on record as “increased the levels of a smaller, soluble fragment” and the AICDγ-CFP formation/levels entry is “precluded AICDγ-CFP formation”. Further, the “difference in AICDγ-CFP levels / CTF accumulation with DAPT” value in [4] (FFE mutation or μ4 depletion, incubation with DAPT) is reported as “abolished by incubation with DAPT, resulting in the accumulation of equal amounts of CTFs under all conditions”. The CTFα-CFP levels result in assay [4] (immunoblot, antibody to GFP, DAPT 250 nM) is given as “increased CTFα-CFP levels”.

For `COC(=O)C[C@H](NC(=O)[C@H](C)NC(=O)[C@@H](NC(=O)OCc1ccccc1)C(C)C)C(=O)CF` [Z-VAD-FMK] (Cbz-Val-Ala-Asp(OMe)-CH2F), the “CTFα and C31 from CTFβ-GFP” value in assay [3] is recorded as “absence”. In [4] (immunoblot, antibody to GFP), the C31 fragment levels/formation entry is listed as “prevented”.

On to `C[C@@H]1C[C@@H]([C@H](O)CC2CC(=O)NC(=O)C2)C(=O)[C@@H](C)C1` [cycloheximide, reference compound], for which the “effect on APP-WT staining” value in assay [5] (inhibition of protein synthesis, mock- and μ4-depleted cells) is “rapid disappearance of APP-WT staining in both mock- and μ4-depleted cells”.

On to YKFFE, for which, in the assay on μ1, μ2 and μ3 subunits, the “Y2H interaction with μ1, μ2, μ3” value was “does not bind to these μ subunits”.

“APP-WT: wild-type APP expressed in HeLa cells”: in [5] (HeLa cells, normal conditions, n=11), the “localization of APP to endosomes” value is given as 74 ± 8%.

B1: synthetic ENPTYKFFEQ peptide derived from the APP tail (peptide)
peptide: ENPTYKFFEQ
In the case of B1, the “stoichiometry N” value in assay [6] worked out at 1.

The record behind these values is paper PMC2841041 (Developmental cell, 2010).
